Reference: paper PMC11912358 (RSC Advances, 2025)

Key:
HeLa cells = assay: Cellular uptake by flow cytometry; format: cell-based; conditions: 150 nM peptide, 1 h, 37 °C, 5% CO2, serum-free medium, AF647 fluorescence, AF647-NEt2 control as reference
[1] = Cytotoxicity assay using cell-counting kit-8; format: cell-based
Outline: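 HeLa cells (5 × 10³) exposed to dye-labelled (Alexa Fluor 647) tripeptides carrying perfluoroalkyl or alkyl chains for 1 h. Viability read with the CCK-8 reagent, and IC50 reported from this read-out.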

In the case of `C[C@H](NC(=O)CCCCCC1(C)C(=CC=CC=CC2=[N+](CCCS(=O)(=O)[O-])c3ccc(S(=O)(=O)O)cc3C2(C)C)N(CCCS(=O)(=O)O)c2ccc(S(=O)(=O)O)cc21)C(=O)N[C@@H](CC(=O)Nc1ccc(C(F)(F)C(F)(F)C(F)(F)C(F)(F)C(F)(F)C(F)(F)C(F)(F)C(F)(F)F)cc1)C(=O)N[C@@H](Cc1ccccc1)C(N)=O` (some centres unmarked) [AF647-RF-tripeptide (RF = C8F17)], the “Cellular uptake efficiency (fluorescence intensity of cells, RFI)” value (HeLa cells) is reported as “comparable cellular uptake efficiencies” and the IC50 [1] is reported as 41 ± 9 µM.
